# Measurements gathered from unrelated publications.
# Each line is one published result; the experiments were not run side by side.
# Target: Muscle, skeletal receptor tyrosine-protein kinase (MUSK, Homo sapiens, UniProt O15146)
# One construct used (O15146 24-869): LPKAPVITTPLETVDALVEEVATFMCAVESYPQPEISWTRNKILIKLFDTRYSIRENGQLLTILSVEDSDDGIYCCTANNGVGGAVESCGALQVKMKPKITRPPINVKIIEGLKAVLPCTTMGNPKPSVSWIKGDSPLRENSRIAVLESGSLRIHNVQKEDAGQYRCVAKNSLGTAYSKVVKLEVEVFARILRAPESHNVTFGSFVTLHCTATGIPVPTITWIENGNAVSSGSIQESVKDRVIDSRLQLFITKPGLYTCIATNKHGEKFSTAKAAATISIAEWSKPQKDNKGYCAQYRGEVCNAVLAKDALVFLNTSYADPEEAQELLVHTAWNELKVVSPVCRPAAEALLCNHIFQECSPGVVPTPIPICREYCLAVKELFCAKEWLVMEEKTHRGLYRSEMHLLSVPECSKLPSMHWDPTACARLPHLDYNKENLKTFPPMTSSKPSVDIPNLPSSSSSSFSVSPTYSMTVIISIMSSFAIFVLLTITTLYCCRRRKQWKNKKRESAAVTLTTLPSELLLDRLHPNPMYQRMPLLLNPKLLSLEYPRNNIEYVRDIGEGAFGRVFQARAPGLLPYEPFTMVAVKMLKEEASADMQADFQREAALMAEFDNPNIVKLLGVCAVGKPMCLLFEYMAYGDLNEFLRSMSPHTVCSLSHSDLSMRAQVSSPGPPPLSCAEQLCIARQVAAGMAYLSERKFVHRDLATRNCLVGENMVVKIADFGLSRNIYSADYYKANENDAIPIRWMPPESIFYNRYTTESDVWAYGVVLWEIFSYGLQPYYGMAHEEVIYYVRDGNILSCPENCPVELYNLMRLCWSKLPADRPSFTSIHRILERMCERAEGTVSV
SMILES,effect on,action,method,tested at,quantity,result
O=C(NC[C@@H]1[C@H]2CN(C(=O)OCc3cc(C(F)(F)F)cc(C(F)(F)F)c3)C[C@@H]12)c1ccc2[nH]nnc2c1,cell-free assay,,competition with immobilised ligand,1 µM,remaining binding,77%
CCN(CC)CCNC(=O)c1c(C)[nH]c(/C=C2\C(=O)Nc3ccc(F)cc32)c1C,enzyme activity,inhibitor,,10 µM,inhibition,90%
CC(C)(O)[C@H]1CC[C@H](Nc2ccc3ncc(-c4cccc(C(F)(F)F)c4)n3n2)CC1,enzyme activity,inhibitor,,1 µM,remaining activity,23.7%
Cc1ccc(Nc2nccc(N(C)c3ccc4c(C)n(C)nc4c3)n2)cc1S(N)(=O)=O,enzyme activity,inhibitor,,0.3 µM,inhibition,75%
CNC(=O)c1cc2c(Oc3ccc(NC(=O)C4(C(=O)Nc5ccc(F)cc5)CC4)cc3)ccnc2cc1OC,enzyme activity,inhibitor,radiometric,1 µM,inhibition,70%
CC(=O)N1CCC(c2ccc(C(=O)NC(=N)N)cc2C(F)(F)F)CC1,cell-free assay,,competition with immobilised ligand,1 µM,remaining binding,100%
Cc1ccc(C(=O)Nc2ccc(CN3CCN(C)CC3)c(C(F)(F)F)c2)cc1C#Cc1cnc2cccnn12,enzyme activity,inhibitor,,23.5 nM,remaining activity,8%
O=C(O)[C@@H]1[C@@H](Cn2nnc3ccccc3c2=O)CC[C@H]1C(=O)c1ccc(OCCC2CCOCC2)cc1,cell-free assay,,competition with immobilised ligand,1 µM,remaining binding,100%
CCN(CC)c1ccc(C2=NNC(=O)CC2C)cc1[N+](=O)[O-] (stereo not drawn),enzyme activity,inhibitor,,10 µM,remaining activity,85%
O=C1NC(=O)c2cc(Nc3ccc(F)cc3)c(Nc3ccc(F)cc3)cc21,cell-free assay,,,0.5 µM,remaining signal,90.2%
CC(C)(C)c1nc(-c2cccc(NS(=O)(=O)c3c(F)cccc3F)c2F)c(-c2ccnc(N)n2)s1,enzyme activity,inhibitor,radiometric,1 µM,remaining activity,113%
CS(=O)(=O)NCC[C@H](NC(=O)c1cncc2c1cnn2-c1ccc(F)cc1)c1ccnc(S(C)(=O)=O)c1,cell-free assay,,competition with immobilised ligand,1 µM,remaining binding,100%
CNC(=O)c1cc(Oc2ccc(NC(=O)Nc3ccc(Cl)c(C(F)(F)F)c3)cc2)ccn1,enzyme activity,inhibitor,,0.3 µM,inhibition,77%
NS(=O)(=O)c1cc(NC(=O)Cc2ccccc2)ccc1Oc1cccc(Cl)c1,cell-free assay,,competition with immobilised ligand,1 µM,remaining binding,100%
Cc1ccc(NC(=O)c2ccc(C)c(C(F)(F)F)c2)cc1C#Cc1nn(C2CCC(O)CC2)c2ncnc(N)c12 (stereo not drawn),cell-free assay,,,10 µM,remaining signal,70%
Cc1cnc(NC2CCOCC2)nc1-n1cnc(C(=O)NC(CN)c2cc(F)cc(Cl)c2)c1 (stereo not drawn),enzyme activity,inhibitor,radiometric,1 µM,remaining activity,97%
CN(C)C(=O)Cn1cc(-c2nc(C3(c4ccc(-c5cnc(N)nc5)cc4)CC3)no2)cn1,cell-free assay,,competition with immobilised ligand,1 µM,remaining binding,100%
O=C(Nc1cnn(-c2csc(C(=O)NC3COC3)c2)c1)Nc1c(F)cccc1Cl,enzyme activity,inhibitor,,5 µM,remaining activity,86.8%
CN1CC(Oc2cnc(C#N)cc2-c2ccn3nc(NC(=O)C4CC4)cc3c2)C1,enzyme activity,inhibitor,,1 µM,inhibition,6%
CCCOc1ccc(OC)c(F)c1C(=O)c1ccc(C(=O)N[C@@H]2CNC[C@H]2NC(=O)c2ccc3[nH]ncc3c2)cc1,enzyme activity,inhibitor,,0.75 µM,remaining activity,13%
C[C@H](NC(=O)c1cnc2n1[C@](C)(Cc1ccc(C#N)cc1)C(=O)N2c1cc(Cl)c(F)c(Cl)c1)C(=O)NC1(c2ccccn2)CC1,cell-free assay,,competition with immobilised ligand,1 µM,remaining binding,100%
O=C1Nc2ccc(Cl)cc2C1=Cc1cc(Cl)c(O)c(Cl)c1,cell-free assay,,,0.5 µM,remaining signal,65.5%
CNCc1ccccc1-c1csc([C@H](C)Nc2nc(C)nc3cc(OC)c(OC)cc23)c1,cell-free assay,,competition with immobilised ligand,1 µM,remaining binding,90%
COc1cc2ncnc(Nc3ccc(Oc4ccccc4)cc3C)c2cc1OC,enzyme activity,inhibitor,,1 µM,inhibition,4%
